# Assay results published in publication PMC9055496 (RSC Advances, 2020).
# Entries after “also recorded” stand apart in the source; their conditions may differ. Read-outs that look alike come from different tables or passages of the source.
# Assays:
# [1] = assay type: in vivo, Sprague-Dawley rats; conditions: for Number of metabolites detected and tentatively identified: rat bile, urine, plasma and feces, oral 100 mg kg^−1; for Metabolic stability, comparison in words: rat in vivo metabolite profile, HFBA vs HPABA, R-HFBA vs S-HFBA
# Procedure, shortened: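 Fasted male Sprague-Dawley rats (n = 5/group) received a single 100 mg kg−1 gavage in 0.5% CMC-Na. Urine and feces were collected 0–24 h in metabolic cages, heparinised plasma at 0.5, 3 and 6 h, and bile 0–12 h from bile-duct-catheterised rats. Feces were powdered and sonicated in methanol for 30 min. Analysis was by UHPLC-FT-ICR-MS, positive ESI, m/z 50–1000, with MS/MS at 10 eV.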
# [2] = cited from earlier work
# [3] = Urinary excretion of unchanged drug in rats after a single oral dose; assay type: in vivo, Sprague-Dawley rats; conditions: rat; for Time period of highest urinary excretion ratio: oral 50 mg kg^−1; for Cumulative amount in urine: n = 5, mean ± SD; for Cumulative urinary excretion, share of the total dose: oral 50 mg kg^−1, during 48 h, unchanged drug
# Procedure, shortened: (§1)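 Male Sprague-Dawley rats (220 ± 20 g), fasted 12 h, given 50 mg kg−1 by gavage in 0.5% CMC-Na (n = 5/group). Urine and feces were collected in metabolic cages at intervals to 48 h; feces were air-dried, weighed and homogenised in saline. Bile-duct-cannulated rats (ether anaesthesia) were dosed after recovery, with bile collected every 2 h to 12 h. Unchanged drug was measured by UHPLC-MS/MS (positive ESI MRM, internal standard; LLOQ 0.005 μg mL−1).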
# [4] = Fecal excretion of unchanged drug in rats after a single oral dose; assay type: in vivo, Sprague-Dawley rats; conditions: rat; for Time period of highest fecal excretion ratio: oral 50 mg kg^−1; for Cumulative amount in feces: n = 5, mean ± SD; for Accumulative fecal excretion, share of the total dose: unchanged drug
# Procedure, shortened: as §1
# [5] = assay type: in vivo, Sprague-Dawley rats; conditions: for Cumulative amount in bile: bile duct cannulated rat, n = 5, mean ± SD; for Cumulative biliary excretion, share of the dose: rat, oral 50 mg kg^−1, during 12 h, unchanged drug
# Procedure, shortened: as §1
# [6] = Total cumulative excretion in three routes; assay type: in vivo, Sprague-Dawley rats; conditions: rat, oral 50 mg kg^−1, unchanged drug
# Procedure, shortened: as §1
# [7] = cited from earlier work; remark: listed apart in the source
# [8] = cited from earlier work; remark: listed apart in the source
# [9] = cited from earlier work; remark: listed apart in the source
# [10] = rats, oral (oral or intravenous) administration of each enantiomer
structure (smiles),measurement,setting,value
"CC(O)C(=O)Nc1ccc(C(F)(F)F)cc1C(=O)O (stereo not shown) [HFBA, 2-(2-Hydroxypropanamido)-5-trifluoromethyl benzoic acid]",Number of metabolites detected and tentatively identified,[1],8
same,"Metabolic stability, comparison in words",[1],more metabolically stable than HPABA
same,Bioavailability compared with HPABA,[2],better
same,Half-life compared with HPABA,[2],longer
"CC(O)C(=O)Nc1ccc(C(F)(F)F)cc1C(=O)O (stereo not shown) [R-HFBA, 2-(2-Hydroxypropanamido)-5-trifluoromethyl benzoic acid]",Time period of highest urinary excretion ratio,[3],0 to 2 h
same,Cumulative amount in urine,"[3]; oral 50 mg kg^−1, 2 h",2747 ± 332 µg
same,Cumulative amount in urine,"[3]; oral 50 mg kg^−1, 4 h",3149 ± 292 µg
same,Cumulative amount in urine,"[3]; oral 50 mg kg^−1, 6 h",3309 ± 457 µg
same,Cumulative amount in urine,"[3]; oral 50 mg kg^−1, 8 h",3894 ± 504 µg
same,Cumulative amount in urine,"[3]; oral 50 mg kg^−1, 10 h",4010 ± 450 µg
same,Cumulative amount in urine,"[3]; oral 50 mg kg^−1, 12 h",4117 ± 435 µg
same,Cumulative amount in urine,"[3]; oral 50 mg kg^−1, 24 h",4333 ± 518 µg
same,Cumulative amount in urine,"[3]; oral 50 mg kg^−1, 36 h",4394 ± 485 µg
same,Cumulative amount in urine,"[3]; oral 50 mg kg^−1, 48 h",4425 ± 478 µg
same,"Cumulative urinary excretion, share of the total dose",[3],40.2%
same,Time period of highest fecal excretion ratio,[4],6 to 8 h
same,Cumulative amount in feces,"[4]; oral 50 mg kg^−1, 2 h",6.300 ± 1.60 µg
same,Cumulative amount in feces,"[4]; oral 50 mg kg^−1, 4 h",11.00 ± 3.50 µg
same,Cumulative amount in feces,"[4]; oral 50 mg kg^−1, 6 h",254.1 ± 400 µg
same,Cumulative amount in feces,"[4]; oral 50 mg kg^−1, 8 h",1216 ± 518 µg
same,Cumulative amount in feces,"[4]; oral 50 mg kg^−1, 10 h",1980 ± 512 µg
same,Cumulative amount in feces,"[4]; oral 50 mg kg^−1, 12 h",2362 ± 629 µg
same,Cumulative amount in feces,"[4]; oral 50 mg kg^−1, 24 h",2687 ± 598 µg
same,Cumulative amount in feces,"[4]; oral 50 mg kg^−1, 36 h",2782 ± 635 µg
same,Cumulative amount in feces,"[4]; oral 50 mg kg^−1, 48 h",2817 ± 626 µg
same,"Accumulative fecal excretion, share of the total dose","[4]; oral 50 mg kg^−1, 48 h",25.6%
same,Cumulative amount in bile,"[5]; oral 50 mg kg^−1, 2 h",185.3 ± 8.20 µg
same,Cumulative amount in bile,"[5]; oral 50 mg kg^−1, 4 h",531.7 ± 95.4 µg
same,Cumulative amount in bile,"[5]; oral 50 mg kg^−1, 6 h",783.1 ± 56.6 µg
same,Cumulative amount in bile,"[5]; oral 50 mg kg^−1, 8 h",925.9 ± 68.1 µg
same,Cumulative amount in bile,"[5]; oral 50 mg kg^−1, 10 h",1075 ± 62.6 µg
same,Cumulative amount in bile,"[5]; oral 50 mg kg^−1, 12 h",1239 ± 54.6 µg
same,"Cumulative biliary excretion, share of the dose",[5],11.3%
same,"Total cumulative excretion in three routes, share of the dose",[6],65.8%
same,Number of metabolites detected and tentatively identified,[1],7
same,"Metabolic stability, comparison in words",[1],more metabolically stable than S-HFBA
same,AUC compared with S-HFBA,[2]; [10],greater; also recorded: larger
same,Clearance (CL) compared with S-HFBA,[2]; [10],significantly lower
same,t1/2 compared with S-HFBA,[2]; [10],greater; also recorded: longer
same,Anti-inflammatory activity compared with aspirin,[7],superior to aspirin
same,Antiplatelet aggregation activity compared with aspirin,[8],superior to aspirin
same,Gastrointestinal toxicity compared with aspirin,[9],less
"CC(O)C(=O)Nc1ccc(C(F)(F)F)cc1C(=O)O (stereo not shown) [S-HFBA, 2-(2-Hydroxypropanamido)-5-trifluoromethyl benzoic acid]",Time period of highest urinary excretion ratio,[3],0 to 2 h
same,Cumulative amount in urine,"[3]; oral 50 mg kg^−1, 2 h",1831 ± 253 µg
same,Cumulative amount in urine,"[3]; oral 50 mg kg^−1, 4 h",2525 ± 285 µg
same,Cumulative amount in urine,"[3]; oral 50 mg kg^−1, 6 h",2713 ± 185 µg
same,Cumulative amount in urine,"[3]; oral 50 mg kg^−1, 8 h",3098 ± 279 µg
same,Cumulative amount in urine,"[3]; oral 50 mg kg^−1, 10 h",3249 ± 294 µg
same,Cumulative amount in urine,"[3]; oral 50 mg kg^−1, 12 h",3313 ± 319 µg
same,Cumulative amount in urine,"[3]; oral 50 mg kg^−1, 24 h",3413 ± 251 µg
same,Cumulative amount in urine,"[3]; oral 50 mg kg^−1, 36 h",3469 ± 216 µg
same,Cumulative amount in urine,"[3]; oral 50 mg kg^−1, 48 h",3489 ± 225 µg
same,"Cumulative urinary excretion, share of the total dose",[3],31.7%
same,Time period of highest fecal excretion ratio,[4],10 to 12 h
same,Cumulative amount in feces,"[4]; oral 50 mg kg^−1, 2 h",5.800 ± 7.70 µg
same,Cumulative amount in feces,"[4]; oral 50 mg kg^−1, 4 h",17.60 ± 18.9 µg
same,Cumulative amount in feces,"[4]; oral 50 mg kg^−1, 6 h",89.90 ± 80.3 µg
same,Cumulative amount in feces,"[4]; oral 50 mg kg^−1, 8 h",791.6 ± 519 µg
same,Cumulative amount in feces,"[4]; oral 50 mg kg^−1, 10 h",1604 ± 459 µg
same,Cumulative amount in feces,"[4]; oral 50 mg kg^−1, 12 h",2470 ± 203 µg
same,Cumulative amount in feces,"[4]; oral 50 mg kg^−1, 24 h",2764 ± 248 µg
same,Cumulative amount in feces,"[4]; oral 50 mg kg^−1, 36 h",2878 ± 213 µg
same,Cumulative amount in feces,"[4]; oral 50 mg kg^−1, 48 h",2944 ± 252 µg
same,"Accumulative fecal excretion, share of the total dose","[4]; oral 50 mg kg^−1, 48 h",26.8%
same,Cumulative amount in bile,"[5]; oral 50 mg kg^−1, 2 h",170.8 ± 14.1 µg
same,Cumulative amount in bile,"[5]; oral 50 mg kg^−1, 4 h",515.4 ± 77.5 µg
same,Cumulative amount in bile,"[5]; oral 50 mg kg^−1, 6 h",571.8 ± 95.4 µg
same,Cumulative amount in bile,"[5]; oral 50 mg kg^−1, 8 h",652.9 ± 50.7 µg
same,Cumulative amount in bile,"[5]; oral 50 mg kg^−1, 10 h",745.6 ± 57.7 µg
same,Cumulative amount in bile,"[5]; oral 50 mg kg^−1, 12 h",817.0 ± 90.9 µg
same,"Cumulative biliary excretion, share of the dose",[5],7.4%
same,"Total cumulative excretion in three routes, share of the dose",[6],58.5%
same,Number of metabolites detected and tentatively identified,[1],8
same,Anti-inflammatory activity compared with aspirin,[7],superior to aspirin
same,Antiplatelet aggregation activity compared with aspirin,[8],superior to aspirin
same,Gastrointestinal toxicity compared with aspirin,[9],less
